Results on 5 compounds are retold here after article PMC4636733 (The Biochemical journal, 2012).

The target of data set [1] is PbIMPDH-B Phe411 substituted with Tyr (Penicillium brevicompactum, UniProt F1DBB2, F415Y). Nature of the data set: MPA inhibition of PbIMPDH-B variant 411*. The format is biochemical.
The target of data set [2] is PbIMPDH-B (IMPDH-B from P. brevicompactum) (Penicillium brevicompactum, UniProt F1DBB2). The data set is described as follows: biochemical.
The target of data set [3] is PcIMPDH-B (IMPDH-B from P. chrysogenum) (Penicillium chrysogenum, UniProt B6H451). Nature of the data set: biochemical.
The target in data set [4] is PcIMPDH-A (IMPDH-A from Penicillium chrysogenum) (Penicillium chrysogenum, UniProt B6HC24). Nature of the data set: biochemical.
The test system of data set [5] is E. coli ΔguaB expressing PbIMPDH-B. Nature of the data set: Bacterial complementation assay with MPA. Conditions: 100 μM MPA, no guanosine. It counts as cell-based. The essentials: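 E. coli BL21(DE3) ΔguaB host (no endogenous IMPDH) carrying N-terminal His6-tagged fungal IMPDH on a pET28-derived vector. Overnight LB cultures with 25 μg/ml kanamycin; 1:20 serial dilutions spotted on M9 minimal medium with 0.5% casamino acids, 100 μg/ml L-tryptophan, 0.1% thiamin, kanamycin, 66 μM IPTG, ± 100 μM MPA; guanosine plates get 50 μg/ml. Incubated overnight at 37°C, then at room temperature; growth scored.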

The next data set has as its system Imd3. Particulars: Imd3 from Saccharomyces cerevisiae; cited from earlier work.
The test system of data set [6] is AnImdA, PcIMPDH-A and PcIMPDH-B. The data set is described as follows: MPA inhibition of the MPA-sensitive fungal IMPDHs. Conditions: range over AnImdA. It counts as biochemical.
A further data set deals with Imd2. Conditions: Imd2 from Saccharomyces cerevisiae; cited from earlier work.
For a further data set, the system named is P. chrysogenum. Nature of the data set: Spot assay to determine sensitivity towards MPA. It counts as cell-based, Penicillium chrysogenum. Conditions: CYA plates with 200 μg/ml MPA (method) / 6.2 μM MPA (legend of Figure 2A), 25°C. The method in brief:
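Strain IBT5857 spores harvested into sterile water. 10-fold serial dilutions spotted onto CYA with or without MPA, most concentrated spot ~10⁶ spores. MPA stock was 25 mg/ml in methanol, and every plate held 0.8% (v/v) methanol. Stock and plates were made just before spotting to avoid MPA degradation. Grown at 25°C; growth of dilution series scored.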

The target in data set [7] is AnImdA (IMPDH from Aspergillus nidulans) (Aspergillus nidulans, UniProt C8V6R6). Nature of the data set: biochemical.
For data set [8], the target named is PbIMPDH-A Tyr411 substituted with Phe (Penicillium brevicompactum, UniProt A0A9W9QLZ9, Y425F). The data set is described as follows: MPA inhibition of PbIMPDH-A variant 411*. The format is biochemical. Conditions: read-out: IC50, 411*, PbIMPDH-A Tyr411 to Phe.
Data set [9] concerns the target PbIMPDH-A (IMPDH-A from Penicillium brevicompactum) (Penicillium brevicompactum, UniProt A0A9W9QLZ9). Nature of the data set: IMPDH enzyme assay. It counts as biochemical.
In data set [10] the target is AnImdA Tyr411 substituted with Phe (Aspergillus nidulans, UniProt C8V6R6, Y186F). The data set is described as follows: MPA inhibition of AnImdA variant 411*. It counts as biochemical.
For data set [11] the following is noted: cited from earlier work.
Data set [12] deals with NC(=O)c1ccc[n+]([C@@H]2O[C@H](COP(=O)([O-])OP(=O)(O)OC[C@H]3O[C@@H](n4cnc5c(N)ncnc54)[C@H](O)[C@@H]3O)[C@@H](O)[C@H]2O)c1. The data set is described as follows: cells, lysate or membranes named. Conditions: pH 8.0.

Chain of PbIMPDH-B (IMPDH-B from P. brevicompactum) (F1DBB2 whole entry): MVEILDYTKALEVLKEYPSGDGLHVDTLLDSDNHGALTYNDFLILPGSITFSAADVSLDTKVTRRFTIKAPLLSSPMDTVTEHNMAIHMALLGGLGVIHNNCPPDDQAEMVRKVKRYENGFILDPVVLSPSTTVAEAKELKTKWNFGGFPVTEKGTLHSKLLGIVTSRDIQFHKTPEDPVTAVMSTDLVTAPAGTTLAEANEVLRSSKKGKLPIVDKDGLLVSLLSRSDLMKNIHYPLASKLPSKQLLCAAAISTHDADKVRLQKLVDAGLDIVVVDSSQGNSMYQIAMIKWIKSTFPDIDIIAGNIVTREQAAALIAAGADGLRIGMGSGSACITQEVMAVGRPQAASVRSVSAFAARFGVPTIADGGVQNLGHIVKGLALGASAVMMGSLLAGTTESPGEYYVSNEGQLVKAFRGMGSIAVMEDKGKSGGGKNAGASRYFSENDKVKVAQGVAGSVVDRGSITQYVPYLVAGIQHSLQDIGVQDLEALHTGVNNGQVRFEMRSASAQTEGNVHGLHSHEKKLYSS
Chain of PbIMPDH-B Phe411 substituted with Tyr (F1DBB2 whole entry F415Y): as the sequence (F1DBB2 whole entry) above, with F415Y counted along it

As for `COc1c(C)c2c(c(O)c1C/C=C(\C)CCC(=O)O)C(=O)OC2` [MPA, mycophenolic acid], the IC50 (in general, the concentration needed to halve the response being measured) in [1] was 25 ± 2 µM; in [2], 27 ± 9 µM; in data set [3], 60 ± 10 nM; in data set [4], 36 ± 4 nM; in the data set on Imd3 it was 500 nM; in [6], 26 to 60 nM. Further, the IC50 is 70 µM with Imd2; 26 ± 2 nM in [7]; 160 ± 20 nM in data set [8]; 430 ± 30 nM in [9] (read-out: IC50 (MPA), WT PbIMPDH-A, saturating IMP, half-saturating NAD^+, 25°C); 26 ± 2 nM in data set [10]. For the same compound, the “growth on minimal media with MPA” value in [5] is “resistant”. Further, the “sensitivity towards MPA (growth of spore dilutions)” value with P. chrysogenum is “more resistant to MPA than A. nidulans”. In [9] (PbIMPDH-A versus IMPDHs from the other filamentous fungi), the “fold more resistant to MPA” value came to 10 fold. Further, the “increase of IMP concentrations in the presence of MPA” value in [11] is on record as 10-35 fold.

`NC(=O)c1ccc[n+]([C@@H]2O[C@H](COP(=O)([O-])OP(=O)(O)OC[C@H]3O[C@@H](n4cnc5c(N)ncnc54)[C@H](O)[C@@H]3O)[C@@H](O)[C@H]2O)c1` [NAD^+, nicotinamide adenine dinucleotide]: in data set [2] (read-out: KM (NAD^+), PbIMPDH-B), the Km (usually the concentration of substrate that gives half-maximal velocity) worked out at 790 ± 140 µM.

For “AnImdA (IMPDH from Aspergillus nidulans) (Aspergillus nidulans FGSC A4)”, in data set [12] (other: AnImdA), the Km stood at 170 ± 70 µM and the kcat/Km (commonly the turnover number divided by the Michaelis constant) is on record as 4,400 ± 100 M^−1s^−1.

With “PcIMPDH-A (IMPDH-A from Penicillium chrysogenum) (Penicillium rubens Wisconsin 54-1255)”, in data set [12] (other: PcIMPDH-A), the Km was found to be 290 ± 60 µM and the kcat/Km was determined as 2900 ± 300 M⁻¹ s⁻¹.

As for “PcIMPDH-B (IMPDH-B from P. chrysogenum) (Penicillium rubens Wisconsin 54-1255)”, in data set [12] (other: PcIMPDH-B), the Michaelis constant (Km) is 640 ± 130 µM and the kcat/Km worked out at 11 ± 6 M⁻¹ s⁻¹.
